Shown are actives, neighbours in structure and some others; about 1.9% of the full set was active somewhere.
M4 antag – human M4 muscarinic receptor antagonists, primary screen, CHO cells, Fluo-8 calcium fluorescence; CHO-hM4 cells, ACh EC80; inhibition, % at 3 µM; AID 624125, 2012; actives 0.73% (n = 360,000); Muscarinic acetylcholine receptor M4 (Homo sapiens), P08173;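 active = inhibition above its plate's cutoff, the mean inhibition of sample wells plus 3 SD, cut at about 27% in these data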;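 also: 0% = acetylcholine EC80 with DMSO and 100% = DMSO without agonist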
M5 antag – human M5 muscarinic receptor antagonists, primary screen, CHO cells, Fluo-8 calcium fluorescence; CHO-hM5 cells, ACh EC80; inhibition, % at 3 µM; actives 0.59% (n = 360,000); AID 624040, 2012;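 active = inhibition above a per-plate cutoff, the mean of that plate's test compounds plus 3 SD, cut at about 27% in these data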;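 also: 0% = acetylcholine EC80 with DMSO and 100% = DMSO without agonist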
Target sequence (P08912 whole entry, looked up): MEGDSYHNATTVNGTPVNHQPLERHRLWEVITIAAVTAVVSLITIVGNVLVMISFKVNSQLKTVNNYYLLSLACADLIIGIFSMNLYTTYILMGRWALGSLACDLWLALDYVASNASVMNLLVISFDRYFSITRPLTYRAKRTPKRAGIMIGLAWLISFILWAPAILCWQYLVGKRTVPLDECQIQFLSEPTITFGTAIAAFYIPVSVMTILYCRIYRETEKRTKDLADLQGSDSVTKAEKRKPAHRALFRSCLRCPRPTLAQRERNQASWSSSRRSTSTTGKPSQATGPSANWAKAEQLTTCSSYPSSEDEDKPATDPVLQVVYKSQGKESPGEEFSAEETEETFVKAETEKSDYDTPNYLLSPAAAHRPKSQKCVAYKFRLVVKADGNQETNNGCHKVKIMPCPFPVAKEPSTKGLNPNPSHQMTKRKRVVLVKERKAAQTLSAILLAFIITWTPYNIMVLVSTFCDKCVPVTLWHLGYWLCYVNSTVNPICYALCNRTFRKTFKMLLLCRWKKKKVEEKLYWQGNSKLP
M5 PAM – human M5 muscarinic receptor positive allosteric modulators, primary screen, CHO-K1 cells, Fluo-8 calcium fluorescence | CHO-K1 hM5, ACh EC20 PAM; 0% = ACh EC20, 100% = ACh EC100 | activation, % at 3 µM | actives 0.3% (n = 360,000) | AID 624038, 2012;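 active = activation above the run cutoff, the mean activation of all test compounds plus 3 SD, cut at about 18% in these data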
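System – CHO-K1 hM5 cells · Compound – 3 µM, single dose · Incubation – compound preincubation 140 s before EC20 acetylcholine addition · Technique – Fluo-8 calcium fluorescence · Measure – Max/basal fluorescence ratio as % of EC20–EC100 ACh window · Benchmarks – low control EC20 acetylcholine (0%), high control EC100 acetylcholine (100%) · Replication – singlicate, one well per test compound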
M4 PAM – human M4 muscarinic receptor positive allosteric modulators, primary screen, CHO-K1 cells, Fluo-8 calcium fluorescence; activation, % at 3 µM; CHO-K1 hM4/Gqi5, ACh EC20; 0% = ACh EC20, 100% = maximal ACh; actives 0.4% (n = 360,000);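 active = activation above its plate's cutoff, the mean activation of sample wells plus 3 SD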
CHRM5 agonist – human M5 muscarinic receptor agonists, primary screen, CHO-K1 cells, Fluo-8 calcium fluorescence. Muscarinic acetylcholine receptor M5 (Homo sapiens), P08912. CHO-K1 hM5 cells; 0% DMSO wells, 100% maximal acetylcholine response. activation, % at 3 µM. actives 0.19% (n = 360,000). AID 624037, 2012;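 active = activation above the run's mean over test compounds plus 3 SD, cut at about 23% in these data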;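 also: signal is peak over basal fluorescence ratio across the kinetic read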
CHRM4 agonist – human M4 muscarinic receptor agonists, primary screen, CHO-K1 cells, Fluo-8 calcium fluorescence | Muscarinic acetylcholine receptor M4 (Homo sapiens), P08173 | CHO-K1 hM4/Gqi5; vehicle 0%, full acetylcholine response 100% | activation, % at 3 µM | actives 0.14% (n = 360,000);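 active = activation above the run mean over all test wells plus 3 SD, cut at about 32% in these data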;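 also: peak over basal fluorescence ratio per well then scaled between controls; 0% = DMSO wells and 100% = acetylcholine at EC100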
* hit, by the source's call.

Screening CC(=O)Nc1ccc2nc(-c3ccc(Br)o3)[nH]c2c1 returned M4 antag -6, M5 antag 7, M5 PAM 0, M4 PAM 23*, CHRM5 agonist 0 and CHRM4 agonist 3.
CC(Sc1ccsc1[N+](=O)[O-])C(=O)NCc1ccco1 (stereo not given) was read as M4 antag 5, M5 antag 1, M5 PAM 12, M4 PAM 23*, CHRM5 agonist 1 and CHRM4 agonist 1.
Screening OC[C@@H]1CN(Cc2ccc(-c3ccccc3)cc2)C[C@H](n2cnc3c(NCc4ccco4)ncnc32)O1 returned M4 antag 29*, M5 antag 25, M5 PAM -14, M4 PAM -7, CHRM5 agonist 5 and CHRM4 agonist 24.
For CCOC(=O)c1oc2ccccc2c1NC(=O)C(C)(C)C the results were M4 antag -6, M5 antag 6, M5 PAM 5, M4 PAM 5, CHRM5 agonist -1 and CHRM4 agonist -1.
CC(OC(=O)c1ccc(S(C)(=O)=O)c([N+](=O)[O-])c1)C(=O)NC1C2CC3CC(C2)CC1C3 (stereo not given) was read as M4 antag 2, M5 antag 9, M5 PAM -4, M4 PAM 2, CHRM5 agonist 2 and CHRM4 agonist 0.
Screening COc1ccccc1C(CNc1ncnc2sc(C)c(C)c12)N(C)C (stereo not given) returned M4 antag 6, M5 antag 57*, M5 PAM -15, M4 PAM -15, CHRM5 agonist -7 and CHRM4 agonist 2.
For Cc1ccc(CSCC(=O)Nc2ccccc2C(=O)O)cc1 the results were M4 antag -4, M5 antag -6, M5 PAM 7, M4 PAM 15*, CHRM5 agonist 4 and CHRM4 agonist -1.
O=C(COc1ccc2c(-c3ccccc3)cc(=O)oc2c1)N1C[C@H]2C[C@@H](C1)c1cccc(=O)n1C2 was read as M4 antag -28, M5 antag -1, M5 PAM -10, M4 PAM 0, CHRM5 agonist -2 and CHRM4 agonist 2.
`Cc1noc(-c2ccccc2)c1NC(=O)Nc1ccc(Cl)cc1` gave M4 antag 37*, M5 antag 23, M5 PAM -20, M4 PAM -58, CHRM5 agonist -2 and CHRM4 agonist 10.
CCc1nc2c(OCCc3cccc(OC)c3)cccn2c1N(C=O)Cc1ccc(OC)cc1 was read as M4 antag -8, M5 antag -9, M5 PAM -3, M4 PAM -3, CHRM5 agonist -1 and CHRM4 agonist 6.
For CC(=O)O[C@]1(C(C)=O)CCC2C3C=C(C)C4=CC(=O)CC[C@]4(C)C3CC[C@@]21C (stereo not given in full) the results were M4 antag -22, M5 antag -4, M5 PAM 3, M4 PAM 1, CHRM5 agonist -3 and CHRM4 agonist 1.
`Cc1cc(C)c(NC(=O)C2CCN(S(C)(=O)=O)CC2)c(C)c1` gave M4 antag -9, M5 antag 5, M5 PAM -5, M4 PAM 9, CHRM5 agonist 0 and CHRM4 agonist 0.
For CN(C)S(=O)(=O)c1ccc(NC(=O)c2cc(-c3cccs3)nc3ccccc23)cc1 the results were M4 antag 34*, M5 antag 23, M5 PAM -21, M4 PAM -38, CHRM5 agonist 3 and CHRM4 agonist 22.
COCCN(C(=O)CCl)C(C(=O)NC1CCCCC1)c1ccccc1C (stereo not given) was read as M4 antag 14, M5 antag -1, M5 PAM 1, M4 PAM -12, CHRM5 agonist -3 and CHRM4 agonist -1.
`N#CC1C(=O)c2ccccc2C1c1ccccc1` (stereo not given) gave M4 antag 59*, M5 antag 29*, M5 PAM -39, M4 PAM -10, CHRM5 agonist -8 and CHRM4 agonist 5.
`CCNC(=O)C1CCCN(C(=O)c2cccc(OC(F)(F)F)c2)CC1` (stereo not given) gave M4 antag -1, M5 antag 5, M5 PAM -7, M4 PAM 0, CHRM5 agonist 4 and CHRM4 agonist 3.
For CCCCNc1c2c3c(cccc3n(C)c1=O)C(=O)c1ccccc1-2 the results were M4 antag 77*, M5 antag 71*, M5 PAM -17, M4 PAM -39, CHRM5 agonist 140* and CHRM4 agonist 176*.
Screening CCCCNc1c(-c2ccc(-c3ccc(C(C)=O)cc3)c(OC)c2)nc2cc(C)ccn12 returned M4 antag 25, M5 antag 17, M5 PAM -36, M4 PAM -13, CHRM5 agonist -10 and CHRM4 agonist 7.
For CCOC(=O)CS(=O)(=O)CC(=O)Nc1ccc([N+](=O)[O-])cc1OC the results were M4 antag -8, M5 antag -5, M5 PAM 20*, M4 PAM 10, CHRM5 agonist 3 and CHRM4 agonist 1.
`Cc1cnc(C(=O)OCC(=O)N2c3ccccc3NC(=O)C2(C)C)cn1` gave M4 antag 1, M5 antag 2, M5 PAM 3, M4 PAM -1, CHRM5 agonist -1 and CHRM4 agonist 1.
Screening CCOC(=O)CCc1c(C)n(CC)c2cc(-c3ccccc3OC)nn2c1=O returned M4 antag -9, M5 antag 0, M5 PAM 13, M4 PAM 19*, CHRM5 agonist -9 and CHRM4 agonist -1.
`O=C1CCC/C(=N/NC(=O)c2sc3ccccc3c2Cl)C1` gave M4 antag 21, M5 antag 17, M5 PAM -11, M4 PAM -17, CHRM5 agonist 24* and CHRM4 agonist 23.
`Cc1ccc(Sc2c([N+](=O)[O-])ncn2C)cc1` gave M4 antag 7, M5 antag 1, M5 PAM 0, M4 PAM 0, CHRM5 agonist -3 and CHRM4 agonist 0.
Screening CCOC(=O)/C(=C\c1ccccc1)C(=O)c1cc(C(C)=O)c(Nc2ccccc2)s1 returned M4 antag -3, M5 antag 6, M5 PAM -4, M4 PAM 2, CHRM5 agonist -1 and CHRM4 agonist 1.
COC(=O)[C@H](Cc1ccccc1)NC(=O)NCCC1=CCCCC1 was read as M4 antag 14, M5 antag 63*, M5 PAM -23, M4 PAM 0, CHRM5 agonist -6 and CHRM4 agonist 2.
